In data set [1] the target is T1, Cytochrome P450 11B2, mitochondrial (Homo sapiens, UniProt P19099).
T1 sequence (P19099 whole entry): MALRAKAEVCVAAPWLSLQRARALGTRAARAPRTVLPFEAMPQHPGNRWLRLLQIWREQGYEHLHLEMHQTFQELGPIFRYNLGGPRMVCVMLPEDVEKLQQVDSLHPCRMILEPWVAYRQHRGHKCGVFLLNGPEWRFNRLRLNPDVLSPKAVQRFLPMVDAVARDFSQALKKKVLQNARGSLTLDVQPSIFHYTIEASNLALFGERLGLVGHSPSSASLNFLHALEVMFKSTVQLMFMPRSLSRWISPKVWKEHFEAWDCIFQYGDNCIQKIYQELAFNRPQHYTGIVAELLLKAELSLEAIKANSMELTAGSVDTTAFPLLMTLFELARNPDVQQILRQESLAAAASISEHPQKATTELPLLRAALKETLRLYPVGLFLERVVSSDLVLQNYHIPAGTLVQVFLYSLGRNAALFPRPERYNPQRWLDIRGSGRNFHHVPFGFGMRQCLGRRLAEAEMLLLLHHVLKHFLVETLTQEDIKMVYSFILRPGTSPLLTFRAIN
The experiment in a line: Inhibition of human aldosterone synthase expressed in chinese hamster V79 cells at 500 nM using 11-deoxycorticosterone as substrate. The note with it: read-out: INH.

The target in data set [2] is T2, CYP11B1 (steroid-11beta-hydroxylase) (Homo sapiens, UniProt P15538).
T2 sequence (P15538 whole entry): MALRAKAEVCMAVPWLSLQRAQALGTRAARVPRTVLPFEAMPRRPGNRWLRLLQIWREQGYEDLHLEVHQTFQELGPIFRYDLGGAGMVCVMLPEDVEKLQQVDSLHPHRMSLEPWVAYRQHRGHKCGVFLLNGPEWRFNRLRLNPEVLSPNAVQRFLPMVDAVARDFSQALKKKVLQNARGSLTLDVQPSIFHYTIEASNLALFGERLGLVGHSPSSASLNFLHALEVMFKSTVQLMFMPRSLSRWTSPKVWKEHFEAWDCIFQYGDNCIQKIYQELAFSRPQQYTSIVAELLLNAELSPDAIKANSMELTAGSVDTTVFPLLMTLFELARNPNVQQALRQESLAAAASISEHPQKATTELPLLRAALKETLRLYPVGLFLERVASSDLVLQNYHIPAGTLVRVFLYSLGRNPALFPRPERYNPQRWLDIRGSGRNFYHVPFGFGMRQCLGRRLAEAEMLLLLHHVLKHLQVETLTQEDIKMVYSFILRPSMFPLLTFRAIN
The experiment in a line: Inhibition of human steroid-11beta-hydroxylase expressed in chinese hamster V79 cells at 500 nM using 11-deoxycorticosterone as substrate.

For data set [3], the target named is T1, Cytochrome P450 11B2, mitochondrial. The experiment in a line: Inhibition of human aldosterone synthase expressed in chinese hamster V79 cells using 11-deoxycorticosterone as substrate. Type of data set: cell-based.
In data set [4] the target is T3, Cytochrome P450 11B1, mitochondrial (Homo sapiens, UniProt P15538).
T3 sequence (P15538 whole entry): T2 sequence (P15538 whole entry)
The experiment in a line: Inhibition of human steroid-11beta-hydroxylase expressed in chinese hamster V79 cells using 11-deoxycorticosterone as substrate. Type of data set: cell-based.

The species named for data set [5] is Homo sapiens. The experiment in a line: Selectivity ratio of IC50 for human steroid-11beta-hydroxylase to IC50 for human aldosterone synthase.
Data set [6] deals with T4, CYP17 (steroid 17-alpha-hydroxylase/17,20 lyase) (Homo sapiens, UniProt P05093).
T4 sequence (P05093 whole entry): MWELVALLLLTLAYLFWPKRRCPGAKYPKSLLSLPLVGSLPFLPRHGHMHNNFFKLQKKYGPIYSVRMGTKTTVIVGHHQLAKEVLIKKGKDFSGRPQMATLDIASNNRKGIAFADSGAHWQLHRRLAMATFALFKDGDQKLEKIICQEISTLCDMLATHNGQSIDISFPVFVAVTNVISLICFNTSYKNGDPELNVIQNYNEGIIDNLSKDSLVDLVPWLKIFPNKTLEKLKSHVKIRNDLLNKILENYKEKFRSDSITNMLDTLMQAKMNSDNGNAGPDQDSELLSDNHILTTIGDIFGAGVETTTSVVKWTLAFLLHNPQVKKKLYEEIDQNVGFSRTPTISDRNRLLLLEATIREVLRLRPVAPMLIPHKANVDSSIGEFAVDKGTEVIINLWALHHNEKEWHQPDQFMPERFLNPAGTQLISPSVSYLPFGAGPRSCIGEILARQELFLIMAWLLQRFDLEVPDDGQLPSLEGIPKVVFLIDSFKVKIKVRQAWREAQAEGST
The experiment in a line: Inhibition of human CYP17 expressed in Escherichia coli at 2000 nM using progesterone as substrate. As to conditions: probe progesterone. In outline:
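50,000 g sediment of homogenate from E. coli recombinantly expressing human CYP17; substrate progesterone at 25 µM; inhibitor tested at 2.0 µM.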

Data set [7] concerns the target T5, CYP19 (aromatase) (Homo sapiens, UniProt P11511).
T5 sequence (P11511 whole entry): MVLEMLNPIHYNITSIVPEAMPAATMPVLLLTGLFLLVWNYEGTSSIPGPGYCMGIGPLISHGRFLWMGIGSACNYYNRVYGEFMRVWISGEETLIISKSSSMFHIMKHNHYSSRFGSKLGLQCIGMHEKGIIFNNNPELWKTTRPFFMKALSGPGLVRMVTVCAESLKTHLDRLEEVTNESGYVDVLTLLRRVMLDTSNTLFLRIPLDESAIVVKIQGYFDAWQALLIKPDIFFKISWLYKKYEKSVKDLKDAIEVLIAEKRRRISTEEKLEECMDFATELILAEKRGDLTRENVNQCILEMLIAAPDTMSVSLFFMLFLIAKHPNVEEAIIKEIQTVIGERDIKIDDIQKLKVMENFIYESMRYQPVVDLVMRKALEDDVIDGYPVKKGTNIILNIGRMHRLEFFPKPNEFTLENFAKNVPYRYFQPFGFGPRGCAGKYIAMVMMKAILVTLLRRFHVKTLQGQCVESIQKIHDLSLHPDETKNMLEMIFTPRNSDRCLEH
The experiment in a line: Inhibition of human placental CYP19 at 500 nM using androstenedione as substrate. The note with it: human placental CYP19, probe androstenedione. Put shortly:
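Human placental CYP19 as enzyme source; substrate androstenedione at 500 nM.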

Turning to `O=C(Nc1cccnc1)c1ccc(Br)cc1`, the inhibition at 0.5 µM in data set [1] worked out at 64%; in data set [2] (v79), 0%; in data set [7], 0.1%. Besides, the IC50 – broadly, the concentration that inhibits the measured activity by half – in data set [3] is 0.104 µM; in data set [4] it was 16.7 µM. Further, the Ratio IC50 in data set [5] came to 161. The compound also came in with an inhibition at 2 µM in data set [6] of 4.3%.
On to `N#Cc1ccc(C(=O)Nc2cccnc2)cc1`, for which the figures for the inhibition at 0.5 µM in data set [1], in data set [2] (v79) and in data set [7] were 81%, 9% and 0.2%, respectively. The IC50 is 0.078 µM in data set [3] and 7.5 µM in data set [4]. In addition, in data set [5], the Ratio IC50 turned out to be 96. The inhibition at 2 µM in data set [6] came to 0.2%.
Regarding `O=C(Nc1cccnc1)c1ccc(-c2ccccc2)cc1`, the inhibition at 0.5 µM in data set [1] stood at 6%; in data set [2] (probe 11-deoxycorticosterone) it was 0%.
As for `COc1ccc(C(=O)Nc2cccnc2)cc1`, the inhibition at 0.5 µM turned out to be 19% in data set [1] and 0% in data set [2] (probe 11-deoxycorticosterone).
With `O=C(Nc1cccnc1)c1ccncc1`, the inhibition at 0.5 µM was found to be 39% in data set [1] and 4% in data set [2] (probe 11-deoxycorticosterone).
As for `O=C(Nc1cccnc1)c1ccc(F)cc1`, the values for the inhibition at 0.5 µM in data set [1], in data set [2] (probe 11-deoxycorticosterone) and in data set [7] were 86%, 7% and 1.1%, respectively. The IC50 is 0.082 µM in data set [3] and 14.3 µM in data set [4]. In addition, the Ratio IC50 in data set [5] turned out to be 174. The inhibition at 2 µM in data set [6] was determined as 0.3%.
For `O=C(Nc1cccnc1)c1ccc(OC(F)(F)F)cc1`, the inhibition at 0.5 µM in data set [1] and in data set [2] (probe 11-deoxycorticosterone) was 3% in each case.
Regarding `O=C(Nc1cccnc1)c1cc(F)c(F)cc1F`, the inhibition at 0.5 µM is 70% in data set [1], 2% in data set [2] (probe 11-deoxycorticosterone) and 0% in data set [7]. Also, the half-inhibitory concentration (IC50) in data set [3] stood at 0.166 µM; in data set [4], 16.1 µM. Further, the Ratio IC50 in data set [5] was determined as 97. This compound also came in with an inhibition at 2 µM in data set [6] of 0.6%.
Turning to `COc1ccc(C(=O)Nc2cccnc2)cc1OC`, the figures for the inhibition at 0.5 µM in data set [1] and in data set [2] (probe 11-deoxycorticosterone) were 2% and 0.1%, respectively.
`O=C(Nc1cccnc1)c1cccc(Cl)c1Cl`: the inhibition at 0.5 µM in data set [1] amounted to 51%; in data set [2] (probe 11-deoxycorticosterone), 4%.
In the same order, the values of `O=C(Nc1cccnc1)c1ccc(C(F)(F)F)cc1` are 1% and 1%.
In the case of `O=C1CCc2cc(-c3cncc4ccccc34)ccc2N1`, the inhibition at 0.5 µM in data set [2] (probe 11-deoxycorticosterone) was determined as 91%.
In the case of `O=C(Nc1cccnc1)c1ccccc1`, the inhibition at 0.5 µM in data set [1] was 30%; in data set [2] (probe 11-deoxycorticosterone) it was 2%.
On to `O=C(Nc1cccnc1)c1ccccc1F`, for which the inhibition at 0.5 µM in data set [1] was 34%; in data set [2] (probe 11-deoxycorticosterone), 1%.
As for `O=C(Nc1cccnc1)c1cncc(Br)c1`, the inhibition at 0.5 µM stood at 29% in data set [1] and 0.4% in data set [2] (probe 11-deoxycorticosterone).
With `O=C(Nc1cccnc1)c1ccc(F)c(F)c1`, the results for the inhibition at 0.5 µM in data set [1], in data set [2] (probe 11-deoxycorticosterone) and in data set [7] were 83%, 6% and 0.5%, respectively. Besides, the IC50 was determined as 0.0535 µM in data set [3] and 5.92 µM in data set [4]. The Ratio IC50 in data set [5] amounted to 111. The compound also showed an inhibition at 2 µM in data set [6] of 1%.
With `O=C(Nc1cccnc1)c1cccnc1`, the inhibition at 0.5 µM worked out at 8% in data set [1] and 3% in data set [2] (probe 11-deoxycorticosterone).
For the compound `Cc1ccc(C(=O)Nc2cccnc2)cc1`, the inhibition at 0.5 µM in data set [1] is 25%; in data set [2] (probe 11-deoxycorticosterone), 0%.
For `O=C(Nc1cccnc1)c1cccc(Cl)c1`, in that order: 26% and 0%.
Take `O=C(Nc1cccnc1)c1ccc([N+](=O)[O-])cc1`: the figures for the inhibition at 0.5 µM in data set [1], in data set [2] (probe 11-deoxycorticosterone) and in data set [7] were 64%, 0% and 0%, respectively. Also, the IC50 in data set [3] turned out to be 0.145 µM; in data set [4] it was 24.8 µM. Moreover, the Ratio IC50 in data set [5] came to 171. Besides, the inhibition at 2 µM in data set [6] turned out to be 1%.
Regarding `CC(C)(C(=O)c1cccnc1)c1cccnc1` [METYRAPONE], the values for the inhibition at 0.5 µM in data set [1], in data set [2] (probe 11-deoxycorticosterone) and in data set [7] were 79%, 94% and 0%, respectively. The inhibition at 2 µM in data set [6] is 0%.
As for `O=C(Nc1cccnc1)c1ccc(Cl)cc1`, the inhibition at 0.5 µM in data set [1] is 88%; in data set [2] (probe 11-deoxycorticosterone), 5%; in data set [7], 0%. In addition, the figures for the half-maximal inhibitory concentration (IC50) in data set [3] and in data set [4] were 0.065 µM and 10.2 µM, respectively. Further, the Ratio IC50 in data set [5] was 157. For the same compound, the inhibition at 2 µM in data set [6] stood at 1.3%.

The values above are taken from ChEMBL document CHEMBL1641566, “N-(Pyridin-3-yl)benzamides as selective inhibitors of human aldosterone synthase (CYP11B2)” (Bioorg Med Chem Lett, 2011).
